Results on 6 compounds are retold here after article PMC4161282 (Bioconjugate chemistry, 2013).

The structures appear in SMILES notation. Converted amounts (≈) assume the structure as drawn. “And” between values parts separate entries of the source, which are not always exact repeats. Equal values may be shown once. A value given as a limit tells only on which side of the number the result lay.

A short description of series [1]: Catalyst screening: oxime ligation of citral with aminooxy-dansyl 1. To be noted: catalyst 25 mM; for kobs/kobs(aniline) / kobs / t1/2: citral 50 µM; for kobs/kobs(aniline) / t1/2: 1 100 µM; for kobs: aminooxy-dansyl 1 100 µM, PB pH 7.0, rt; for catalytic efficiency compared with aniline: screening.
Series [2] can be described thus: Approximate solubility in phosphate buffer. To be noted: for solubility: phosphate buffer, pH 7, aqueous buffer.
Another series deals with DHFR^2 M174pAcF. Briefly: PEGylation of ketone-containing protein with aminooxy-PEG 12. The conditions noted are these: catalyst 100 mM, protein 7 µM, aminooxy-PEG 5 mM, pH 7, rt.
The next series concerns the target Aldehyde-GFP 4a (Aequorea victoria, UniProt P42212). Briefly: Immobilization of aldehyde-GFP 4a from crude cell lysate onto hydrazide beads. To be noted: catalyst 100 mM.
The next series deals with immobilized GFP (Aequorea victoria, UniProt P42212). Briefly: Kinetic analysis of hydrazone-oxime exchange. The conditions noted are these: catalyst 100 mM, aminooxy fluorophore 5 1 mM.
The next series deals with GFP-aldehyde 4a (Aequorea victoria, UniProt P42212). Put plainly: Kinetic analysis of protein labeling via oxime ligation. To be noted: catalyst 100 mM, 4a 10 µM, 1 50 µM.
A short description of series [3]: Effect of catalyst concentration on kobs, oxime ligation of citral with 1. The conditions noted are these: citral 30 µM, 1 100 µM.
A short description of series [4]: Kinetic analysis of oxime ligation between 2-pentanone and aminooxy-dansyl 1. The conditions noted are these: for kobs: 2-pentanone 5.0 mM, 1 150 µM; for kobs/kobs(aniline): vs 100 mM aniline.
In another series the target is T1, aldehyde-CNTF 9 (Homo sapiens, UniProt P26441).
T1 sequence (P26441 1-200): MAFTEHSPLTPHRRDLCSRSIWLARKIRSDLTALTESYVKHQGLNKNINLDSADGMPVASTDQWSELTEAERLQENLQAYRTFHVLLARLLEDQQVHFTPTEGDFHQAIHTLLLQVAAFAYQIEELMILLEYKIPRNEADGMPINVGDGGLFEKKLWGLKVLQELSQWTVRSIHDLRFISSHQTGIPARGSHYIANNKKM
Briefly: Rate analysis of coupling between aldehyde-CNTF 9 and aminooxy 5. The conditions noted are these: catalyst 80 mM, 9 50 µM, 5 600 µM, 5 min. In a few lines: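 Run at rt and started by adding aldehyde-bearing CNTF (stock 60 µM in 50 mM Tris-HCl, pH 7.5). Aliquots were taken every 5 min into SDS loading buffer and flash-frozen in liquid nitrogen. Samples were heated at 98 °C for 4 min, then analysed by SDS-PAGE.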

Setting [5] is: phosphate buffer (0.1 M), pH 7.0, rt.

On to `Nc1ccccc1C(=O)O` [o-Aminobenzoic acid, o-aminobenzoic acid], for which, in series [1], the “kobs/kobs(aniline)” value is 1.01, the kobs is 24.8 ± 0.8 s⁻¹ M⁻¹ and the “catalytic efficiency compared with aniline” value is listed as “equal to or less efficient than aniline”. In addition, the solubility in series [2] is more than 2000 mM.

For `Nc1ccccc1N` [o-Phenylene-diamine, o-phenylenediamine], in series [1], the “kobs/kobs(aniline)” value came out at 0.74, the t1/2 amounted to 7.47 min, the kobs came to 18.1 ± 0.3 s⁻¹ M⁻¹ and the “catalytic efficiency compared with aniline” value is recorded as “equal to or less efficient than aniline”. In addition, in [2] (setting [5]), the “Approximate Solubility” value is listed as “very soluble (>1 M)”.

As for `Nc1cccc(O)c1` [m-Aminophenol, m-aminophenol], in series [1], the “kobs/kobs(aniline)” value is given as 0.98 and the kobs was 23.9 ± 0.5 s⁻¹ M⁻¹.

As for `Nc1ccccc1` [Aniline, aniline, reference compound], the “effect on PEGylation reaction rate” value in the series with DHFR^2 M174pAcF was “did not have a significant effect on the reaction rate”. In addition, the kobs came to 24.4 ± 0.5 s⁻¹ M⁻¹ in series [1]; 10.3 M⁻¹ s⁻¹ at GFP-aldehyde 4a; 24.3 ± 0.2 s⁻¹ M⁻¹ in series [3] (catalyst 25 mM); 33.5 ± 0.2 s⁻¹ M⁻¹ in series [3] (catalyst 35 mM); 36.9 ± 0.3 s⁻¹ M⁻¹ in series [3] (catalyst 42 mM); 48.6 ± 0.2 s⁻¹ M⁻¹ in series [3] (catalyst 50 mM). For the same compound, the kobs in [3] (catalyst 50 mM, listed as aniline) was 48.9 s⁻¹ M⁻¹ and 48.6 s⁻¹ M⁻¹; in series [4] (catalyst 100 mM), 0.082 s⁻¹ M⁻¹ and 0.082 ± 0.0007 s⁻¹ M⁻¹. Also, at Aldehyde-GFP 4a, the “time to complete immobilization” value is reported as “less than 45 min”. The “kobs of immobilized protein release” value at immobilized GFP was found to be 0.0159 h⁻¹. The “extent of reaction (labeling) in about 90 s” value at GFP-aldehyde 4a was less than 7%. The “Approximate Solubility” value in [2] (setting [5]) is listed as 100 mM. The compound also gave a solubility in series [2] (Approximate Solubility, phosphate buffer (0.1 M), pH 7.0, rt) of approximately 100 mM (≈ 9310 µg/mL). Further, the “kobs/[cat.]” value in [3] (catalyst 25 mM) came out at 0.97 ms^−1 M^−2; in [3] (catalyst 35 mM) it was 0.96 ms^−1 M^−2; in series [3] (catalyst 42 mM), 0.88 ms^−1 M^−2; in [3] (catalyst 50 mM) it was 0.97 ms^−1 M^−2.

`Nc1cccc(N)c1` [m-Phenylene-diamine, m-phenylenediamine]: the “extent of protein labeling (Coomassie gel)” value at aldehyde-CNTF 9 is on record as “almost all of the protein was labeled”. Also, the kobs is 38.7 ± 0.1 s⁻¹ M⁻¹ in [3] (catalyst 25 mM); 58.3 ± 0.3 s⁻¹ M⁻¹ in [3] (catalyst 35 mM); 65.6 ± 0.6 s⁻¹ M⁻¹ in [3] (catalyst 42 mM); 78.2 ± 0.7 s⁻¹ M⁻¹ in series [3] (catalyst 50 mM, listed as mPDA); 0.20 ± 0.0016 s⁻¹ M⁻¹ in series [4] (catalyst 100 mM, listed as mPDA); 0.36 ± 0.0042 s⁻¹ M⁻¹ in series [4] (catalyst 300 mM). Besides, the kobs in series [4] (catalyst 500 mM) was 0.73 ± 0.0071 s⁻¹ M⁻¹; in series [4] (catalyst 700 mM), 1.17 ± 0.013 s⁻¹ M⁻¹; in series [4] (catalyst 900 mM), 1.69 ± 0.022 s⁻¹ M⁻¹. Moreover, the “kobs/[cat.]” value in series [3] (catalyst 25 mM) is 1.55 ms^−1 M^−2; in series [3] (catalyst 35 mM) it was 1.66 ms^−1 M^−2; in [3] (catalyst 42 mM), 1.56 ms^−1 M^−2; in series [3] (catalyst 50 mM), 1.56 ms^−1 M^−2. Also, the “kobs/kobs(aniline)” value in [4] (catalyst 100 mM) is recorded as 2.41; in series [4] (catalyst 300 mM), 4.45; in series [4] (catalyst 500 mM), 8.89; in series [4] (catalyst 700 mM), 14.3; in series [4] (catalyst 900 mM) it was 20.7.

Regarding `Nc1ccc(N)cc1` [p-Phenylene-diamine, p-phenylenediamine], in series [1], the “kobs/kobs(aniline)” value is 1.20, the t1/2 came to 4.63 min, the kobs was found to be 29.2 ± 0.7 s⁻¹ M⁻¹ and the “catalytic efficiency compared with aniline” value is given as “more efficient compared with aniline”. For the same compound, the “Approximate Solubility” value in series [2] (setting [5]) was “very soluble (>1 M)”.

What is called solubility is the concentration that dissolves in the medium under given conditions.
